Where no end group is shown, it is not given here. [ ]: non-standard residue; d: D form. The star is where a group is joined. Biotin = O=C1N[C@H]2[C@H](CS[C@H]2CCCCC(=O)*)N1; TTDS = NCCCOCCOCCOCCCNC(=O)CCC(=O)*; pS = N[C@@H](COP(=O)(O)O)C(=O)O
Columns and labels:
GORASP2 PDZ = experiment: holdup assay; format: binding, human; details: ~4 μM PDZ; for binding intensity (BI): fraction of PDZ depleted, biotinylated RSK1_725–735, triplicates; for Kd: read-out: KD, estimated, from BI, estimated 17 μM peptide
Method in brief: (§1)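 Automated holdup against N-terminally biotinylated (TTDS linker) RSK1 725–735 peptides, unphosphorylated and phosphorylated, in triplicate. PDZome v2 clones were codon-optimized and expressed in E. coli, with soluble lysate adjusted to ~4 μM. BI is the PDZ fraction depleted from the fluid phase.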

SYNJ2BP PDZ = target: T1, SYNJ2BP PDZ (Homo sapiens, UniProt P57105); experiment: competitive fluorescence polarization; format: binding; details: summary of high-throughput SPR and competitive FP
T1 sequence (P57105 13-100 limits assumed): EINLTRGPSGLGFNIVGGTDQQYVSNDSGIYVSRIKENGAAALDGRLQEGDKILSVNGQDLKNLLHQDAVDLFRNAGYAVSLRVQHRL

DLG4-2 PDZ = experiment: holdup assay; format: binding, human; details: ~4 μM PDZ; for binding intensity (BI): fraction of PDZ depleted, biotinylated RSK1_725–735, triplicates
GORASP1 PDZ = experiment: holdup assay; format: binding, human; details: ~4 μM PDZ; for binding intensity (BI): fraction of PDZ depleted, biotinylated RSK1_725–735, triplicates; for Kd: read-out: KD, estimated, from BI, estimated 17 μM peptide
Method in brief: as §1

MAST1 PDZ = target: T2, MAST1 PDZ (Homo sapiens, UniProt Q9Y2H9); experiment: holdup assay; format: binding; details: ~4 μM PDZ; for binding intensity (BI): fraction of PDZ depleted, biotinylated RSK1_725–735, triplicates; for Kd: read-out: KD, estimated, from BI, estimated 17 μM peptide
T2 sequence (Q9Y2H9 967-1055 limits assumed): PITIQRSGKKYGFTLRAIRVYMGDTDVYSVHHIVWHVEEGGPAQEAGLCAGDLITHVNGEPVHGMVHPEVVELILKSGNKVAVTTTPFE
Method in brief: as §1

HTRA1 PDZ = HTRA1 PDZ (Homo sapiens, UniProt Q92743); experiment: holdup assay; format: binding; details: ~4 μM PDZ; for binding intensity (BI): fraction of PDZ depleted, biotinylated RSK1_725–735, triplicates; for Kd: read-out: KD, estimated, from BI, estimated 17 μM peptide
HTRA1 PDZ, sequence (Q92743 365-467 limits assumed): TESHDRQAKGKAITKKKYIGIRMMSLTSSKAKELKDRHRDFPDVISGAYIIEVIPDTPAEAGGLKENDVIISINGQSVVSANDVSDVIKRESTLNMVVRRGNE
Method in brief: as §1

SHROOM2 PDZ = experiment: holdup assay; format: binding, human; details: ~4 μM PDZ; for binding intensity (BI): fraction of PDZ depleted, biotinylated RSK1_725–735, triplicates; for Kd: read-out: KD, estimated, from BI, estimated 17 μM peptide
Method in brief: as §1

GRID2IP-1 PDZ = experiment: holdup assay; format: binding, human; details: ~4 μM PDZ; for binding intensity (BI): fraction of PDZ depleted, biotinylated RSK1_725–735, triplicates; for Kd: read-out: KD, estimated, from BI, estimated 17 μM peptide
Method in brief: as §1

PPP1R9A PDZ = experiment: holdup assay; format: binding, human; details: ~4 μM PDZ; for binding intensity (BI): fraction of PDZ depleted, biotinylated RSK1_725–735, triplicates; for Kd: read-out: KD, estimated, from BI, estimated 17 μM peptide
Method in brief: as §1

MPDZ-10 PDZ = experiment: holdup assay, updated analysis; format: binding, human; details: weak partner; automated computational protocol
Method in brief: (§2)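 The same triplicate holdup datasets (biotinylated RSK1 725–735, unphosphorylated and phosphorylated, vs ~4 μM PDZome lysates) were re-analysed with an updated automated computational protocol. This gave alternative BI values, reported as supplemental values alongside the conventional analysis.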

SCRIB-3 PDZ = experiment: holdup assay, updated analysis; format: binding, human; details: weak partner; automated computational protocol
Method in brief: as §2

SNTB1 PDZ = target: T3, SNTB1 PDZ (Homo sapiens, UniProt Q13884); experiment: holdup assay; format: binding; details: ~4 μM PDZ; for binding intensity (BI): fraction of PDZ depleted, biotinylated RSK1_725–735, triplicates; for Kd: read-out: KD, estimated, from BI, estimated 17 μM peptide
T3 sequence (Q13884 112-195 limits assumed): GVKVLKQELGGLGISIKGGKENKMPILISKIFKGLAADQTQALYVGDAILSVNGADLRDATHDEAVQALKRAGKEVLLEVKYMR
Method in brief: as §1

LNX1 −3 PDZ = experiment: holdup assay; format: binding, human; details: ~4 μM PDZ; for binding intensity (BI): fraction of PDZ depleted, biotinylated RSK1_725–735, triplicates; for Kd: read-out: KD, estimated, from BI, estimated 17 μM peptide
Method in brief: as §1

PTPN3 PDZ = experiment: holdup assay; format: binding, human; details: ~4 μM PDZ; for binding intensity (BI): fraction of PDZ depleted, biotinylated RSK1_725–735, triplicates; for Kd: read-out: KD, estimated, from BI, estimated 17 μM peptide
Method in brief: as §1

RHPN1 PDZ = experiment: holdup assay, updated analysis; format: binding, human; details: weak partner; automated computational protocol
Method in brief: as §2

LIN7A PDZ = experiment: holdup assay, updated analysis; format: binding, human; details: weak partner; automated computational protocol
Method in brief: as §2

PDZRN3–2 PDZ = experiment: holdup assay, updated analysis; format: binding, human; details: weak partner; automated computational protocol
Method in brief: as §2

DLG3 PDZ = experiment: holdup assay, updated analysis; format: binding, human; details: weak partner; automated computational protocol
Method in brief: as §2

binding intensity (BI) (GORASP2 PDZ) | Kd (GORASP2 PDZ) | binding intensity (BI) (DLG4-2 PDZ) | binding intensity (BI) (GORASP1 PDZ) | Kd (GORASP1 PDZ) | binding intensity (BI) (MAST1 PDZ) | Kd (MAST1 PDZ) | binding intensity (BI) (HTRA1 PDZ) | Kd (HTRA1 PDZ) | binding intensity (BI) (SHROOM2 PDZ) | Kd (SHROOM2 PDZ) | binding intensity (BI) (GRID2IP-1 PDZ) | Kd (GRID2IP-1 PDZ) | binding intensity (BI) (PPP1R9A PDZ) | Kd (PPP1R9A PDZ) | binding intensity (BI) (SNTB1 PDZ) | Kd (SNTB1 PDZ) | binding intensity (BI) (LNX1 −3 PDZ) | Kd (LNX1 −3 PDZ) | Substance | interaction partner by updated analysis (SCRIB-3 PDZ) | also measured
0.41 ± 0.02 | 22.1 µM | 0.11 ± 0.03 | 0.01 ± 0.02 | > 100 µM | 0.57 ± 0.01 | 11.1 µM | 0.44 ± 0.03 | 19.4 µM | 0.00 ± 0.01 | > 100 µM | 0.06 ± 0.02 | > 100 µM | 0.00 ± 0.02 | > 100 µM | 0.22 ± 0.04 | 57.2 µM | 0.04 ± 0.02 | > 100 µM | unphosphorylated RSK1 peptide: C-terminal RSK1 PBM peptide; RSK1_725–735 (holdup, SPR), RSK1_729–735 (direct FP), RSK1_683–735 (competitive FP) ({Biotin-TTDS}-RRVRKLPSTTL) | new interaction partners | dissociation constant (SYNJ2BP PDZ): no interaction was detectable; Kd (DLG4-2 PDZ; read-out: KD, estimated, from BI, estimated 17 μM peptide): > 100 µM; interaction partner by updated analysis (MPDZ-10 PDZ): new interaction partners; binding intensity (BI) (PTPN3 PDZ): 0.05 ± 0.02; Kd (PTPN3 PDZ): > 100 µM; interaction partner by updated analysis (RHPN1 PDZ): new interaction partners
0.19 ± 0.01 | 69.2 µM | 0.25 ± 0.02 | 0.23 ± 0.03 | 53.8 µM | 0.08 ± 0.03 | > 100 µM | 0.36 ± 0.01 | 27.7 µM | 0.21 ± 0.01 | 60.8 µM | 0.24 ± 0.01 | 50.8 µM | 0.33 ± 0.02 | 31.8 µM | 0.45 ± 0.08 | 18.6 µM | 0.24 ± 0.07 | 50.8 µM | phosphorylated RSK1 peptide: RSK1 C-terminal PBM peptide phosphorylated at position −3; same constructs as the unphosphorylated ({Biotin-TTDS}-RRVRKLP[pS]TTL) | new partners | interaction partner by updated analysis (LIN7A PDZ): new partners; interaction partner by updated analysis (PDZRN3–2 PDZ): new partners; binding intensity (BI) (PTPN3 PDZ): 0.21 ± 0.02; Kd (PTPN3 PDZ): 60.8 µM; interaction partner by updated analysis (DLG3 PDZ): new partners
